Legend:
[1] = biological target: 5-hydroxytryptamine receptor 2A (Rattus norvegicus) (UniProt P14842); assay: Displacement of [3H]ketanserin from rat cortical membrane 5-hydroxytryptamine 2A receptor at 10e-7 M
Outline: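 Single-concentration screen at 10^-7 M: displacement of [3H]ketanserin (1.0 nM) from rat cortical membranes, methysergide as reference. Reported as % inhibition versus binding with no drug, mean of duplicate tubes in one experiment. Checked against a verification screen.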

[2] = test system: Serotonin transporter (Rattus norvegicus); assay: Displacement of [3H]-citalopram from rat forebrain membrane serotonin transporter at 10e-7 M
[3] = biological target: T1, Adrenergic receptor alpha-1 (Rattus norvegicus, UniProt P15823+P23944+P43140); assay: Compound was tested for the inhibition of [3H]-prazosin binding to Alpha-1 adrenergic receptor; format: protein assay
T1 sequence (P15823 whole entry): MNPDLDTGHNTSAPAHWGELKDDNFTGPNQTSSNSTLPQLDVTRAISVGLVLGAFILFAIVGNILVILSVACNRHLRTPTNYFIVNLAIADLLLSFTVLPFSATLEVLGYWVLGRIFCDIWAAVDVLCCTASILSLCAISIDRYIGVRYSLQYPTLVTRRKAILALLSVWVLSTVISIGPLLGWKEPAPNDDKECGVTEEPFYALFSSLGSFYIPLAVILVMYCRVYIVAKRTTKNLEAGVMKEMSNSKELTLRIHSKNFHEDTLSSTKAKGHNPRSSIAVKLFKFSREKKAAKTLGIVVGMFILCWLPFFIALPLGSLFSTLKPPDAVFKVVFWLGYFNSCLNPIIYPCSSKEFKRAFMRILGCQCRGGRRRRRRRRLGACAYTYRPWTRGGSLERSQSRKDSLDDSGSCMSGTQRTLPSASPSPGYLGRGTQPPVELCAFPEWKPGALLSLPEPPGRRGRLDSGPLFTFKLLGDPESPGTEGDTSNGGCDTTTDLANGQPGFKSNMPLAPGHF
T1 sequence (P23944 whole entry): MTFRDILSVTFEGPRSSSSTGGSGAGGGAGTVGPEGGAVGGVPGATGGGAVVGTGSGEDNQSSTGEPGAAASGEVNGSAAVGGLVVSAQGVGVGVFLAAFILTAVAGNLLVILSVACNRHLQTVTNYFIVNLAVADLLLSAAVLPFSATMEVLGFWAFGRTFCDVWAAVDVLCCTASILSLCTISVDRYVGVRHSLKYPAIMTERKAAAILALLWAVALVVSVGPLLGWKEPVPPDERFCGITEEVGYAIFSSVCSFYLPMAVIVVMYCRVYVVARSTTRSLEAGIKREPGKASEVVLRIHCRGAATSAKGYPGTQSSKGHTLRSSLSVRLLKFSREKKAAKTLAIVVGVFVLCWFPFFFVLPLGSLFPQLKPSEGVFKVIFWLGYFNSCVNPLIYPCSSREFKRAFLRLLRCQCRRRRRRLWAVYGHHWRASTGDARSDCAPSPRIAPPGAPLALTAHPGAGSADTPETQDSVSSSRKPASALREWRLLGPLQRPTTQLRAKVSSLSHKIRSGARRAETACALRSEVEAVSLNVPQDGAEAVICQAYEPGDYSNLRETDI
T1 sequence (P43140 whole entry): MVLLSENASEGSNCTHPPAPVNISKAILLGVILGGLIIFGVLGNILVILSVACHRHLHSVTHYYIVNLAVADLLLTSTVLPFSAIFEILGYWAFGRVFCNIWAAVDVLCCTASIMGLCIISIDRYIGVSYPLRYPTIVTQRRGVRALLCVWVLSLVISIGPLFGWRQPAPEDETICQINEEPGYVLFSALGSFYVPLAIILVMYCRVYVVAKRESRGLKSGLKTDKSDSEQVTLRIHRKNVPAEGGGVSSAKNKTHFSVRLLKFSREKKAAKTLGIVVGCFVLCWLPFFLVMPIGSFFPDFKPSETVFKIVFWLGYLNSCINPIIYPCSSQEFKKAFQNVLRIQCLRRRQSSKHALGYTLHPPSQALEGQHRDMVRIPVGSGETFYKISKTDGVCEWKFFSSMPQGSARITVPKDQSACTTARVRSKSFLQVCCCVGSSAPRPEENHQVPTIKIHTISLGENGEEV
Outline: (§1)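 Radioligand displacement on rat cortical membranes using [3H]prazosin (0.5 nM), with prazosin as the reference compound. IC50 derived from six test concentrations, each in triplicate, in one experiment. Run at an external screening laboratory.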

[4] = biological target: T2, 5-hydroxytryptamine receptor 2A (Rattus norvegicus, UniProt P14842); assay: Compound was tested for the inhibition of [3H]ketanserin binding to 5-hydroxytryptamine 2A receptor
Outline: (§2)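 Radioligand displacement on rat cortical membranes using [3H]ketanserin (1.0 nM), with methysergide as the reference compound. IC50 derived from six test concentrations, each in triplicate, in one experiment. Run at an external screening laboratory.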

[5] = biological target: D(2) dopamine receptor (Rattus norvegicus) (UniProt P61169); assay: Displacement of [3H]sulpiride from rat striatal membrane Dopamine receptor D2 at 10e-7 M
Outline: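 Single-concentration screen at 10^-7 M: displacement of [3H]sulpiride (3.0 nM) from rat striatal membranes, sulpiride as reference. Reported as % inhibition versus binding with no drug, mean of duplicate tubes in one experiment.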

[6] = test system: Sigma non-opioid intracellular receptor 1 (Sus scrofa); assay: Inhibition of [3H](+)-pentazocine binding to Sigma opioid receptor type 1 of pig brain membranes at 10e-7 M
[7] = biological target: Adrenergic receptor alpha-1 (Rattus norvegicus) (UniProt P15823+P23944+P43140); assay: Displacement of [3H]prazosin from Alpha-1 adrenergic receptor of rat cortical membrane at 10e-7 M
Outline: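 Single-concentration screen at 10^-7 M: displacement of [3H]prazosin (0.5 nM) from rat cortical membranes, prazosin as reference. Reported as % inhibition versus binding with no drug, mean of duplicate tubes in one experiment. Checked against a verification screen.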

[8] = biological target: Histamine H1 receptor (Bos taurus) (UniProt P30546); assay: Inhibition of [3H]pyrilamine binding to Histamine H1 receptor of bovine cerebellar membrane at 10e-7 M
Outline: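 Single-concentration screen at 10^-7 M: displacement of [3H]pyrilamine (2.0 nM) from bovine cerebellar membranes, triprolidine as reference. Reported as % inhibition versus binding with no drug, mean of duplicate tubes in one experiment.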

[9] = biological target: Norepinephrine transporter (Rattus norvegicus) (UniProt Q9WTR4); assay: Inhibition of [3H]desmethylimipramine binding to […] of rat cortical membrane at 10e-7 M
Outline: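 Single-concentration screen at 10^-7 M: displacement of [3H]desmethylimipramine (3.0 nM) from rat cortical membranes, desipramine as reference. Reported as % inhibition versus binding with no drug, mean of duplicate tubes in one experiment.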

[10] = biological target: T1, Adrenergic receptor alpha-1; assay: Compound was tested for it's binding affinity towards alpha-1 adrenergic receptor; format: protein assay; outline: as §1
Rattus norvegicus [11] = organism: Rattus norvegicus; assay: In vitro functional activity (pA2) by using isolated rat vas deferens smooth muscle preparation (on adrenergic system); conditions: Muscle tissue, read-out: pA2 (converted)
Outline: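 Vas deferens from male Sprague–Dawley rats (200-300 g), 3-4 preparations, isometric contraction recorded. Cumulative L-noradrenaline concentration-response curves built stepwise once each response was steady.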

[12] = biological target: T2, 5-hydroxytryptamine receptor 2A; assay: Compound was tested for it's binding affinity towards 5-hydroxytryptamine 2A receptor; outline: as §2
Rattus norvegicus [13] = organism: Rattus norvegicus; assay: In vitro functional activity (pA2) by using isolated rat aorta smooth muscle preparation (on serotonergic system); conditions: Muscle tissue, read-out: pA2 (converted)
Outline: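 Aorta strips from male Sprague–Dawley rats (200-300 g), 3-7 preparations, isometric contraction recorded. Cumulative serotonin concentration-response curves built stepwise once each response was steady.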

[14] = biological target: T1, Adrenergic receptor alpha-1; assay: Compound was tested for it's binding affinity towards Alpha-1 adrenergic receptor; format: protein assay; outline: as §1

Sequence of Histamine H1 receptor (Bos taurus) (P30546 whole entry): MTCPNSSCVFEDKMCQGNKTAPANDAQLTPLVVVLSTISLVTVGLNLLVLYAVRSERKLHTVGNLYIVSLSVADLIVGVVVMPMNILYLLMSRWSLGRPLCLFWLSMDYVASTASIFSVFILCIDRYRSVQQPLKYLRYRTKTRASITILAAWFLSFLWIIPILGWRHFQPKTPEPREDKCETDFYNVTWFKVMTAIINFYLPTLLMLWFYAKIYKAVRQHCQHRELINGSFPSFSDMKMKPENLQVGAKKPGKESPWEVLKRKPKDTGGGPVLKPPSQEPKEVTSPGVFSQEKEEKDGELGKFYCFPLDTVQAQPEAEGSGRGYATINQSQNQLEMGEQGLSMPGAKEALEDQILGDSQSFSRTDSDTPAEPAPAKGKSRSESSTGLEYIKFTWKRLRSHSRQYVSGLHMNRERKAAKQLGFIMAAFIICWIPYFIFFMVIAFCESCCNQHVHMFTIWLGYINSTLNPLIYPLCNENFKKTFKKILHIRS
Sequence of Norepinephrine transporter (Rattus norvegicus) (Q9WTR4 as listed by the source): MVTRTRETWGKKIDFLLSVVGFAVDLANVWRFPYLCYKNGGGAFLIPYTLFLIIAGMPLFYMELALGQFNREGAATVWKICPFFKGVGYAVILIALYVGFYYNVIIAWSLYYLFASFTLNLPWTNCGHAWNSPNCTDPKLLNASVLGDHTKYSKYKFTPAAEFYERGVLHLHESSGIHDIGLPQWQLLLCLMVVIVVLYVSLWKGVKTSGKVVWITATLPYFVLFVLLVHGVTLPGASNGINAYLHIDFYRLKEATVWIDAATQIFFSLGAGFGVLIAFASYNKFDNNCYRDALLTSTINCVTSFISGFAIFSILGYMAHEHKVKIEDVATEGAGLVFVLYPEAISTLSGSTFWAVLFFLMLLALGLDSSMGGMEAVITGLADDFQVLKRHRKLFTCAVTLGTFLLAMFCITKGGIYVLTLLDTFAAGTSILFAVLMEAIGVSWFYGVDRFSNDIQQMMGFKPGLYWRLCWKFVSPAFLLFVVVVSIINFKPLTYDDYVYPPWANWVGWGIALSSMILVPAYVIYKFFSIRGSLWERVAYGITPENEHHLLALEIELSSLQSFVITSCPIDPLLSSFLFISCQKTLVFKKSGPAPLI
Sequence of D(2) dopamine receptor (Rattus norvegicus) (P61169 whole entry): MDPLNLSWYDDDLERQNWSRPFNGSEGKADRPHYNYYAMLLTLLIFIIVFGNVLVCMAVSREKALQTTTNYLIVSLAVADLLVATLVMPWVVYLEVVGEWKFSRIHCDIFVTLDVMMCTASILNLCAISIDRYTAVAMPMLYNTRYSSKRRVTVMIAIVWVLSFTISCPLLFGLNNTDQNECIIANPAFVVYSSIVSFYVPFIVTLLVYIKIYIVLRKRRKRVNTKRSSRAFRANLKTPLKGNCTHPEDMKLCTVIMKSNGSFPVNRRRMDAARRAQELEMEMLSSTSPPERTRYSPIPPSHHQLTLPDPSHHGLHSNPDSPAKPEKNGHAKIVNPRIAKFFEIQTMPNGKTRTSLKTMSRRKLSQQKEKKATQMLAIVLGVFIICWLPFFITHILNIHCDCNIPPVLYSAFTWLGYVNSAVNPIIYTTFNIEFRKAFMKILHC
Sequence of 5-hydroxytryptamine receptor 2A (Rattus norvegicus) (P14842 whole entry): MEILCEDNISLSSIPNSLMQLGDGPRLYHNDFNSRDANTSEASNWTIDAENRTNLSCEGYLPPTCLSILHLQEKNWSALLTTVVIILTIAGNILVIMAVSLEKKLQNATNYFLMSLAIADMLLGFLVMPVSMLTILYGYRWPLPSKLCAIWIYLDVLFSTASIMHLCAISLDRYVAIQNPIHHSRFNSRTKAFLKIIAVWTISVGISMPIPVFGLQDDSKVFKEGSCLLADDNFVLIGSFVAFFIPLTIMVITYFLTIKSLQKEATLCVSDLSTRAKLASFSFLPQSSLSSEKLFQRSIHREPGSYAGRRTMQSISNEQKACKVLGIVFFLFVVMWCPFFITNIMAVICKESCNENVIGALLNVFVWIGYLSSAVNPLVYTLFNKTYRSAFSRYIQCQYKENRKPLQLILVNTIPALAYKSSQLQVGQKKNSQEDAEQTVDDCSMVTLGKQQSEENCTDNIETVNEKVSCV
T2 sequence (P14842 whole entry): as above

CC(CN1CCN(c2cccc(Cl)c2)CC1)Cn1nc2ccccn2c1=O (centres undefined)
inhibition [1]: 52% | inhibition [2]: 4% | IC50 [3]: 531 nM | IC50 [4]: 94 nM | inhibition [5]: 3% | inhibition [6]: 34% | inhibition [7]: 27% | inhibition [8]: 7% | inhibition [9]: 0%

O=C1CN(CCCn2nc3ccccn3c2=O)CCN1c1cccc(Cl)c1
inhibition [1]: 5% | inhibition [2]: 2% | inhibition [5]: 0% | inhibition [6]: 12% | inhibition [7]: 5% | inhibition [8]: 2% | inhibition [9]: 0%

C[C@H]1CN(c2cccc(Cl)c2)CCN1CCCn1nc2ccccn2c1=O
IC50 [10]: 981 nM | Kb (Rattus norvegicus [11]): 3980 nM | IC50 [12]: 25.4 nM | Kb (Rattus norvegicus [13]): 3.16 nM

O=c1n(CCCNCCNc2cccc(Cl)c2)nc2ccccn12
inhibition [1]: 4% | inhibition [2]: 10% | inhibition [5]: 3% | inhibition [6]: 29% | inhibition [7]: 8% | inhibition [8]: 0% | inhibition [9]: 0%

C[C@@H]1CN(c2cccc(Cl)c2)CCN1CCCn1nc2ccccn2c1=O
Kb (Rattus norvegicus [11]): 158 nM | IC50 [12]: 234 nM | Kb (Rattus norvegicus [13]): 12.6 nM | IC50 [14]: 533 nM

CC(CN1CCN(c2cccc(Cl)c2)C(C)C1)Cn1nc2ccccn2c1=O (centres undefined)
inhibition [1]: 20% | inhibition [2]: 6% | inhibition [5]: 0% | inhibition [6]: 65% | inhibition [7]: 7% | inhibition [8]: 12% | inhibition [9]: 0%

O=c1n(CCCN2CCN(c3cccc(Cl)c3)CC2)nc2ccccn12
inhibition [1]: 78% | inhibition [5]: 12% | inhibition [8]: 5% | inhibition [9]: 0%

CC1CN(CCCn2nc3ccccn3c2=O)CCN1c1cccc(Cl)c1 (centres undefined)
inhibition [1]: 34% | inhibition [2]: 15% | inhibition [5]: 0% | inhibition [6]: 68% | inhibition [7]: 25% | inhibition [8]: 7% | inhibition [9]: 0%

CC1C(=O)N(c2cccc(Cl)c2)CCN1CCCn1nc2ccccn2c1=O (centres undefined)
inhibition [1]: 0% | inhibition [2]: 0% | inhibition [5]: 4% | inhibition [6]: 9% | inhibition [7]: 2% | inhibition [8]: 4% | inhibition [9]: 0%

CC1CN(CCCn2nc3ccccn3c2=O)C(C)(C)CN1c1cccc(Cl)c1 (centres undefined)
inhibition [1]: 40% | inhibition [2]: 38% | inhibition [5]: 3% | inhibition [6]: 81% | inhibition [7]: 11% | inhibition [8]: 9% | inhibition [9]: 0%

CC1CN(c2cccc(Cl)c2)CCN1CCCn1nc2ccccn2c1=O (centres undefined)
inhibition [1]: 69% | inhibition [2]: 45% | IC50 [3]: 471 nM | IC50 [4]: 31 nM | inhibition [5]: 8% | inhibition [6]: 43% | inhibition [7]: 37% | inhibition [8]: 13% | inhibition [9]: 2%

CN(CCCn1nc2ccccn2c1=O)CCNc1cccc(Cl)c1
inhibition [1]: 0% | inhibition [2]: 15% | inhibition [5]: 2% | inhibition [6]: 30% | inhibition [7]: 10% | inhibition [8]: 0% | inhibition [9]: 4%

CCC1CN(c2cccc(Cl)c2)CCN1CCCn1nc2ccccn2c1=O (centres undefined)
inhibition [1]: 60% | inhibition [2]: 20% | IC50 [3]: 493 nM | IC50 [4]: 169 nM | inhibition [5]: 10% | inhibition [6]: 43% | inhibition [7]: 44% | inhibition [8]: 14% | inhibition [9]: 0%

CN(CCNCCCn1nc2ccccn2c1=O)c1cccc(Cl)c1
inhibition [1]: 0% | inhibition [2]: 23% | inhibition [5]: 4% | inhibition [6]: 65% | inhibition [7]: 12% | inhibition [8]: 0% | inhibition [9]: 0%

CC(CCn1nc2ccccn2c1=O)N1CCN(c2cccc(Cl)c2)CC1 (centres undefined)
inhibition [1]: 65% | inhibition [2]: 63% | IC50 [3]: 627 nM | IC50 [4]: 17 nM | inhibition [5]: 2% | inhibition [6]: 58% | inhibition [7]: 26% | inhibition [8]: 31% | inhibition [9]: 0%
